Screening results (PubChem BioAssay)
GalR3 antag: blocks the human galanin receptor 3. HEK293 GalR3-CNG cAMP membrane potential fluorescence; galR3 body fused to GalR1 C-terminus. inhibition, % at 3 µM. actives 0.44% (n = 360,000);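 active = inhibition above the screen-wide average plus 3 SD, cut at about 13% in these data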;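 also: forskolin and galanin both at EC90 stimulate the cells; cAMP rise reported by CNG channel membrane potential dye signal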
Target sequence (O60755 1-299 limits assumed): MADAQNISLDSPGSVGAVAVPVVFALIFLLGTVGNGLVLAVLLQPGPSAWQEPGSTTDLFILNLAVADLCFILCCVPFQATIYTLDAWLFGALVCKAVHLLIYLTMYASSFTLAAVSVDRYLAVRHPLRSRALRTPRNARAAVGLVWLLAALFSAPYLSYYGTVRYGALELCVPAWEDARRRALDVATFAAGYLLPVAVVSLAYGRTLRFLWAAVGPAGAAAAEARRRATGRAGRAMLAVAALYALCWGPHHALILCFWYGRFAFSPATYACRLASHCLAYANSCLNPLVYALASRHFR
697 NFkB inh: inhibitors of the PMA/ionomycin-induced NF-kB reporter in 697 B cells | actives 0.33% (n = 330,000) | 697 B-cell NF-kB luciferase reporter, 16 h | inhibition, % at 4 µM | AID 435022; in the data active = inhibition above about 35%
NR2E3 ag-1: agonists of human nuclear receptor NR2E3; inhibition of corepressor binding, % at 4.78 µM; GST-NR2E3/biotin-RetCOR TR-FRET, 1536-well; Q9Y5X4; AID 2300; actives 0.12% (n = 320,000);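 active = percent inhibition above the cutoff of mean plus 3 SD of all tested compounds, set per screening campaign, cut at about 20% in these data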
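Test system: GST-NR2E3 and biotin-RetCOR proteins | Quantity: 1.35 nM GST-tagged NR2E3 final | Medium: Tris pH 7.5 | Also added: 7 nM biotin-RetCOR | Dosing: Compound at 4.8 µM, single dose | Timing: 5 h at 4 °C | Detection: Time-resolved FRET | Read-out basis: Percent inhibition | Benchmarks: Biotin wells as high control, 0.6% DMSO wells as low control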
NR2E3 ag-2: human photoreceptor-specific nuclear receptor agonism; AID 602229; actives 0.35% (n = 360,000); Q9Y5X4; CHO-S Gal4-NCOR/VP16-NR2E3 two-hybrid, luciferase; inhibition of corepressor binding, % at 3.98 µM;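 active = inhibition above the mean of all tested compounds plus 3 SD, cut at about 70% in these data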;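 also: higher means lower luciferase signal from less NR2E3 corepressor binding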
Jurkat NFkB inh: inhibitors of the PMA/ionomycin-induced NF-kB reporter in Jurkat cells | PMA/ionomycin-induced NF-kB luciferase reporter, luminescence | inhibition, % at 4 µM | actives 0.53% (n = 330,000) | AID 435003; in the data active = inhibition above about 50%
JMJD2C inh: blocks human GASC-1 demethylase activity; Q9H3R0; GST-JMJD2C(1-420) H3K9me3 demethylation, DELFIA europium; inhibition, % at 2.35 µM; actives 0.069% (n = 330,000); AID 2099;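 active = more than half of a compound's replicate wells show inhibition beyond 50%, single wells judged on their own value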;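 also: signal counts dimethyl H3K9 product captured on neutravidin plate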
697 NFkB conf: inhibitors of the PMA/ionomycin-induced NF-kB reporter in 697 B cells, retest; actives 35% (n = 2,000); inhibition, % at 4 µM; 697 B-cell NF-kB luciferase, 16 h; AID 449746; shares compounds with 697 NFkB inh; in the data active = inhibition mostly above about 28%, no sharp cut-off; inactive = mostly below about 22%
A number is an active result; i = inactive; nt = not tested or not shown; ! = not confirmed by another sample. An excerpt weighted towards active compounds, which were near 1.5% of everything screened.

SMILES	GalR3 antag	697 NFkB inh	NR2E3 ag-1	NR2E3 ag-2	Jurkat NFkB inh	JMJD2C inh	697 NFkB conf
C=C1C(C(=O)N2CCOCC2)C1C(=O)N1CCOCC1 (stereo not drawn)	i	i	i	i	i	i	nt
Cc1ccnc(NS(=O)(=O)c2ccc(NC(=O)CSc3nc(-c4ccccc4)cc(=O)[nH]3)cc2)n1	i	i	i	i	i	i	nt
Clc1ccc(OCc2cc(-c3ccccc3)no2)c(Cl)c1	i	i	i	i	i	i	i
COc1ccc(-c2csc(N3C(=N)SCC3=O)n2)cc1	i	i	i	i	i	i	i
COc1cc(/C=C/c2nc(N)nc(-c3ccccc3O)n2)cc(OC)c1OC	i	36.0	i	i	i	i	i
CN(C)c1ccc(N=Nc2ccccc2Br)cc1	i	i	i	i	i	i	i
Cc1ccc(-c2csc3ncnc(Nc4ccc(C(=O)O)cc4)c23)cc1	i	36	i	i	i	i	i
COc1ccc(CNC(=O)C(=O)NCCCn2ccnc2)cc1	i	38	i	i	i	i	i
O=C(Nc1ccc(N2CCN(C(=O)c3ccco3)CC2)cc1)c1ccc(Br)cc1	i	i	i	i	i	i	nt
Cc1cc(OCC(=O)NC2CC2)c2c(C)cc(=O)oc2c1	nt	i	i	i	i	i	nt
c1ccc2[nH]c(-c3cscn3)nc2c1	nt	nt	i	i	nt	i	nt
O=C(NCCCc1ccncc1)C1CCC(=O)N(CCc2cccc(F)c2)C1 (stereo not drawn)	i	i	i	i	i	i	nt
CC1=CC(C)(C)Nc2ccc(OC(=O)C(C)N3C(=O)c4ccccc4C3=O)cc21 (stereo not drawn)	i	66.6	i	i	i	i	54.6
O=C(COc1ccccc1)OCC(=O)c1ccc(S(=O)(=O)N2CCCCC2)cc1	i	i	i	i	i	i	nt
CCN(C(=O)CN1C(=O)NC(c2ccccc2)(c2ccc(C)c(C)c2)C1=O)C1CCS(=O)(=O)C1 (stereo not drawn)	i	i	i	i	i	i	nt
CCCC/C=C1/CCC(CN(C)C)C1=O (stereo not drawn)	nt	nt	nt	i	nt	nt	nt
N#Cc1nc(-c2ccc(F)cc2)oc1N1CCC(C(N)=O)CC1	i	i	i	i	i	i	nt
Cc1ccc(-n2nc3c(=O)n(CCCC(=O)NCc4ccc(F)cc4)nc(C)c3c2C)cc1	i	39	i	i	i	i	i
Cn1cccc1C(=O)OCc1csc(-c2ccccc2)n1	i	i	i	i	i	i	i
Cn1c(=O)cc(OCCCC(=O)NCc2ccccn2)c2ccccc21	i	36.5	i	i	i	i	31.2
CCOc1ccc(C(F)(F)F)cc1NC(=O)c1ccc(OC)c([N+](=O)[O-])c1	i	40	i	i	i	i	i
C=C[C@](C)(CC[C@@]1(C)C(C)CC(OC2OC(C)C(OC3OC(COC(C)=O)C(O)C(O)C3O)C(O)C2O)[C@@]2(C)C(C)=CCCC12)OC1OC(C)C(O[C@@H]2O[C@@H](C)C(O)C(O)[C@H]2O)C(O)C1O (stereo partly drawn)	nt	i	nt	i	i	i	nt
O=[N+]([O-])c1ccccc1N/N=C/c1cccc(O)c1O	i	i	i	i	i	i	i
COC1OC2COC(c3ccccc3)OC2C(OC(C)=O)C1OC(C)=O (stereo not drawn)	i	nt	nt	i	nt	nt	nt
O=C(CSC(=O)c1ccccc1)Nc1ccccc1F	i	i	nt	i	i	i	nt
SMILES	GalR3 antag	697 NFkB inh	NR2E3 ag-1	NR2E3 ag-2	Jurkat NFkB inh	JMJD2C inh	697 NFkB conf
Cc1cc(C)cc(OCC(=O)Nc2cnn(CCCC(=O)O)c2)c1	i	i	i	i	i	i	nt
CC(=O)Nc1ccc(/C=C(\C#N)C(=O)NC2CCCCC2)cc1	i	46	i	i	i	i	i
Cn1c(=O)[nH]c(=O)c2c1nc(N1CCOCC1)n2CCSc1nnnn1-c1ccccc1	i	38	i	i	i	i	i
COc1ccc(-c2nnc(SCc3ccccc3F)o2)cc1OC	i	i	i	i	i	i	nt
CN1CCN(C(=O)c2ccccc2NC(=O)c2sc3ccccc3c2Cl)CC1	i	i	i	i	i	i	nt
Cn1c(=O)[nH]c(=O)c2c1nc(N/N=C/c1ccncc1)n2Cc1ccc(Cl)cc1	i	37.7	i	i	i	i	i
CCN1C(=O)c2cccc3c(S(=O)(=O)Nc4ccccc4)ccc1c23	nt	52	i	i	i	i	43
O=C(CNC(=O)c1cc(S(=O)(=O)N2CCCCC2)ccc1N1CCOCC1)Nc1ccc(F)c(F)c1	i	i	i	i	i	i	nt
Cn1c(=O)c(C(=O)Nc2ccccn2)c(O)c2ccccc21	i	i	i	i	i	i	i
Cc1ccc(N=C/C(C(=O)C(F)(F)F)=C(\O)c2cccs2)cc1	i	i	i	i	i	i	i
O=C(c1ccco1)N1CCN(c2ncnc3c2[nH]c2ccc(Br)cc23)CC1	i	nt	nt	i	nt	i	nt
CN1C(=O)c2cccc3c(S(=O)(=O)Nc4ccccc4F)ccc1c23	i	37	i	i	i	i	34
O=C1N=NC2=C1c1c3ccccc3c(O)n1CC2	i	i	i	i	i	i	nt
CCOc1ccc(-c2nc(CSCC(=O)NC3CCCc4ccccc43)c(C)o2)cc1 (stereo not drawn)	i	i	i	i	i	i	nt
COC(=O)c1ccccc1NC(=S)NC(=O)c1ccc2c(c1)OCO2	i	46	nt	i	i	i	i
CC1(C(=O)O)CCC(C(=O)N2CCOCC2)C1(C)C (stereo not drawn)	i	i	i	i	i	i	nt
CCOc1cc(/C=N/NC(=O)c2ccc(NC(=O)C3CC3)cc2)ccc1O	i	38.5	i	i	i	i	i
COc1ccc(/C=C/C(=O)c2cc(Cl)cc(Cl)c2O)c(OC)c1	i	i	i	i	i	i	nt
CCn1c(=O)cc(SCC(=O)N2CCN(C(=O)c3ccco3)CC2)c2ccccc21	i	53	i	i	i	i	38
CCn1c(=O)cc(SCC(=O)N2CCN(c3ccccc3OC)CC2)c2ccccc21	i	36	i	i	i	i	i
CCOC(=O)C(=O)NNc1ccccc1OC	i	i	i	i	i	i	nt
CCOC(=O)c1sc(NC(=O)c2cc(-c3ccccc3C)nc3ccccc23)c(C#N)c1C	i	36.4	i	i	i	i	40.0
Cc1ccc(/C=C/c2nc3ccccc3s2)s1	i	i	i	i	i	i	i
CC(C)N(c1ccccc1)c1ccc(NC(=O)CCl)cc1	i	35	i	i	i	i	i
Cc1ccc(Cn2ccsc2=NC(=O)COC(=O)c2ccc(NC(=O)CC#N)cc2)cc1	i	i	i	i	i	i	nt
CCn1c(=O)c2cc(C(=O)NC(C)C)sc2c2ccccc21	i	37	i	i	i	i	28
